Screens from PubChem.
Most compounds without a hit are left out; they make up all but 3.7% or so of the library.
hERG rescue = compounds protecting human hERG from proarrhythmic drug block; actives 0.51% (n = 310,000); AID 1511; activation (rescue from dofetilide block), less the hit threshold, % at 10 µM; CHO-hERG, FluxOR thallium flux, dofetilide IC70 present; Q12809;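 active means activation above the mean of controls blocked by dofetilide plus 5 SD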;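 further: thallium influx through hERG after potassium depolarization seen as dye fluorescence rise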
KCNQ1 block = human KCNQ1 channel inhibition; AID 2642; P51787; actives 1.3% (n = 310,000); B-score at 10 µM; CHO-K1 KCNQ1, FluxOR thallium flux fluorescence; stronger effect = higher value;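 active means compounds whose thallium flux B-score, printed positive for inhibition, exceeds three library SD while starting fluorescence stays within three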;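 further: channel opened by potassium depolarization with thallium stimulus after 20 min compound exposure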
KCNK3 block = human KCNK3 channel inhibition, primary screen; O14649; CHO-KCNK3 thallium flux, FluxOR fluorescence; stronger effect = lower value; B-score at 10 µM; actives 0.84% (n = 340,000); AID 602410;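 active means B-score under library mean minus 4 SD, starting fluorescence ratio at most library mean plus 5 SD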;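 further: more negative B-score means stronger inhibition of thallium flux through KCNK3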
KCNK9 block = human KCNK9 channel inhibition. AID 488922. actives 1.2% (n = 310,000). HEK293 KCNK9, FluxOR thallium flux fluorescence; stronger effect = lower value. B-score at 10 µM. Q9NPC2;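 active means ratio B-score over 3 SD below the library mean, with starting fluorescence within 5 SD of its mean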;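 further: negative B-score means less thallium flux so channel inhibition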
Target sequence (Q9NPC2 whole entry, looked up): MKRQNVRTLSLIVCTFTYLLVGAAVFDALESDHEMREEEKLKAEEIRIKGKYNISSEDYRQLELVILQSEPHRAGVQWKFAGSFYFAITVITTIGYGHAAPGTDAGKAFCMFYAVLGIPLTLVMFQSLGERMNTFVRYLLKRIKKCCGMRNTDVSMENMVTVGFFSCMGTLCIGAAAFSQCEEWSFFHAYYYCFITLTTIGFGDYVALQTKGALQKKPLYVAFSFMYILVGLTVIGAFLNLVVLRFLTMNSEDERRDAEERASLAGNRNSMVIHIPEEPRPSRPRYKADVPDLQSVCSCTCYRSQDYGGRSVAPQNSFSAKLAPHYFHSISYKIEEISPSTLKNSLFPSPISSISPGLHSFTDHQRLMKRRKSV
KCNQ1 act = potentiates or activates the human KCNQ1 potassium channel; B-score at 10 µM; CHO-K1 KCNQ1, thallium flux FluxOR fluorescence; stronger effect = higher value; P51787; actives 0.35% (n = 310,000); AID 2648;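 active means fluorescence ratio B-score, a plate-corrected score, at least three library SD, with initial intensity B-score within 5 SD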
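Assay system: stable KCNQ1 CHO-K1 line; medium: assay buffer, equal DMSO in all wells; timing: 90 min dye loading and 20 min compound exposure, both at room temperature; technique: kinetic FluxOR thallium fluorescence, 10-s 1-Hz baseline, 110-s post-stimulus read; read-out basis: B score of baseline-normalized fluorescence ratio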
Kir21 inh = Kir2.1 (mouse) channel inhibition. P35561. HEK293-Kir2.1, FluxOR thallium flux fluorescence; stronger effect = lower value. B-score at 10 µM. actives 0.85% (n = 310,000);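 active means fluorescence ratio B-score at or below minus 3 SD of library scores, with starting-brightness B-score within 2 SD, cut at about -4.2 in these data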;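 further: channel flux triggered by added potassium and thallium sulfate stimulus; B-score of peak minus minimum fluorescence over baseline after thallium stimulus; more negative B-score means stronger Kir2.1 block with less thallium influx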
The depositor's hits bear a star; i = inactive; . = no result given.

SMILES	hERG rescue	KCNQ1 block	KCNK3 block	KCNK9 block	KCNQ1 act	Kir21 inh
CCOC(=O)c1sc2nc(CC(=O)OC)nc(NCc3ccco3)c2c1C	-9	i	i	i	i	-1.3
COCCOC(=O)C1=C(C)NC(=O)NC1c1cn(-c2ccccc2)nc1-c1cccs1 (stereo unspecified)	-13	i	i	i	i	-2.9
C=CC[C@@H](CC(=O)NCCO)C(=O)NC[C@H](OC(=O)[C@@H](CC=C)Cc1ccc(F)cc1)c1ccccc1	.	.	i	.	.	.
COC(=O)C1=C(C)N=c2s/c(=C/c3ccoc3)c(=O)n2C1c1ccccc1 (stereo unspecified)	-18	9*	i	i	i	-1.2
NS(=O)(=O)c1ccc(Nc2ncccc2[N+](=O)[O-])cc1	4.6*	i	i	i	i	-1.1
O=c1c2ccc(Cl)cc2nc(-c2ccc([N+](=O)[O-])cc2)n1O	6.7*	i	i	i	35*	1
COc1cc(/C=C2/SC(=S)NC2=O)ccc1OS(=O)(=O)c1ccc(C)cc1	-12	i	i	i	48*	-1.9
N#C/C(=C/c1ccc(N2CCCCC2)cc1)c1cccc(F)c1	-10	i	i	i	i	-1.4
Nc1nc(=O)n(C2CCCO2)cc1Br (stereo unspecified)	.	.	i	.	.	.
CCOC(=O)CSc1nc2ccccc2c(=O)n1CC	-1	i	i	i	i	2.3
COc1cccc(CC2(CO)CCCN(Cc3cc4ccccc4[nH]3)C2)c1 (stereo unspecified)	-13	i	i	i	i	-4.2*
O=C1Nc2ccccc2C1=Nc1ccc2[nH]c3ccccc3c2c1	.	.	i	.	.	.
CC(C(=O)Nc1ccc(C#N)cc1)N(C)Cc1cccs1 (stereo unspecified)	-9	i	i	i	i	1.1
CCC1=C(OC(=O)N(CC)CC)N2C(=O)OC(=NCC3CC3)[C@]2(Cc2ccccc2)[C@H]2C1=CC[C@H]1C(=O)N(CC(=O)OC)C(=O)[C@H]12	-8	i	.	-6.8*	i	-0.01
CC(C)N1CCc2c(sc(NC(=O)c3cc(-c4cccs4)nc4ccccc34)c2C(N)=O)C1	-47	i	i	-6.9*	i	-1.1
Nc1nc(=S)[nH]c2c1C1(CCCCC1)Cc1ccccc1-2	-3	i	i	i	i	1.4
COC(=O)C1CC2=C(CCC2=O)N(c2ccccc2)C1=O (stereo unspecified)	.	.	i	.	.	.
O=S(=O)(/N=C(\Sc1ccc(Cl)cc1)c1ccccc1)c1ccccc1	-23	i	i	i	i	-2.1
COC(=O)C1=C(C(=O)OC)[C@@H]2N(Cc3ccccc3)c3ccccc3[C@@]23C[C@@H](C(=O)OC)N(C(=O)CC(C)C)C3=N1	-4	i	i	-7.9*	i	-0.41
Clc1ccc(OCCCN2CCc3ccccc3C2)c(Br)c1	-18	i	i	i	i	-0.06
CCOC(=O)C1=C(O)c2ccccc2C(=O)/C1=C\c1ccc(C)cc1	.	.	i	.	.	.
Cc1noc(C)c1CSc1ncnc2sc3c(c12)CCCCC3	35*	i	i	i	11*	-0.14
O=C(NNc1c2ccccc2nc2ccccc12)C12CC3CC(CC(C3)C1)C2	0	i	i	i	i	1
CC(=O)c1ccc(OCC(O)COc2ccc(C(C)=O)cc2)cc1	4.9*	i	i	i	i	2.9
CC(=O)Nc1ccc(NC(=O)COC(=O)C2CCCCC2)cc1	.	.	i	.	.	.
SMILES	hERG rescue	KCNQ1 block	KCNK3 block	KCNK9 block	KCNQ1 act	Kir21 inh
O=C(NCCOc1ccccc1)c1ccccc1SCC(=O)N1CCCC1	.	.	i	.	.	.
COc1ccc(NC(=O)C(=O)NNC(=O)c2cccs2)cc1	6.9*	i	i	i	i	-1.6
COc1ccc(C(=O)COC(=O)Cn2[nH]c(=O)c3ccccc3c2=O)c(OC)c1	-13	i	i	i	i	1.1
N#CCc1ccccc1C(=O)OCC(=O)N(Cc1ccccc1)Cc1ccccc1	.	.	-9.4*	.	.	.
N#Cc1c(N)oc(-c2ccc3c(c2)OCO3)c1-c1ccc2c(c1)OCO2	-11	i	i	-6.8*	i	0.54
CCOC(=O)c1c(C)oc2c1c(C(c1cccnc1)N1CCCCC1)c(O)c1ccccc12 (stereo unspecified)	-7	6*	i	i	i	-0.78
Cc1cc(C)cc(N(CCC#N)C(=O)CSc2n[nH]c(N)n2)c1	-2	i	i	i	i	-0.66
CSc1ccc(CN2CCC(Oc3cccc(C(=O)N4CCCC4)c3)CC2)cc1	-8	i	i	i	i	-4.6*
COC(=O)CCc1nc2cc(Cl)ccc2n(Cc2ccccc2)c1=O	-9	i	i	i	i	-0.07
Cc1cnc(C)c(N2CCN(Cc3nc(-c4cccc(F)c4F)oc3C)CC2)n1	-25	i	i	i	i	0.75
Cc1ccc(C(=O)NC(=S)N2CCN(c3cc(C)ccc3C)CC2)cc1	7.7*	i	i	i	i	0.05
CSc1nnc(N2C(=O)C(O)=C(C(=O)c3ccco3)C2c2ccc(F)cc2)s1 (stereo unspecified)	-13	10*	i	i	i	-2.7
C=C(c1ccccc1O)n1ccnc1	-4	i	i	i	i	0.56
O=C(CN1C(=O)NC2(CCCC2)C1=O)N1CCc2ccccc2C1	-9	i	i	i	i	-0.36
CSC(C(=O)c1cc2ccccc2o1)c1ccccc1 (stereo unspecified)	-6	i	i	i	15*	-1
CCOC(=O)CSc1nc2c(sc3ccccc32)c(=O)n1CCCN1CCOCC1	4.9*	i	i	i	i	-0.87
COc1ccc(NC(=O)c2c(-c3c(Cl)cccc3Cl)noc2C)c(OC)c1	-6	i	i	i	i	0.86
CCN1C[C@@H]2[C@@H]3C(=O)N(C)C(=O)[C@@H]3[C@](CC)(C1=O)N2C(=O)c1ccccc1	.	.	i	.	.	.
CCC1(c2ccccc2)NC(=O)N(CC(=O)NCC2COc3ccccc3O2)C1=O (stereo unspecified)	.	.	i	.	.	.
COc1ccc(C2c3ccc4ccccc4c3Oc3ncn(CCCO)c(=N)c32)cc1OC (stereo unspecified)	-12	i	i	i	9*	-1.4
CCN(CC(=O)Nc1ccccc1OC)C(=O)c1cc(-c2ccccc2)nn1-c1ccccc1	-21	7*	i	i	i	-0.35
